Data: ChEMBL document CHEMBL1148770, “Conformation-activity relationship of neuropeptide S and some structural mutants: helicity affects their interaction with the receptor” (J Med Chem, 2007)
Square brackets hold non-standard residues; d marks the D form. Peptide text beside a SMILES is read from it. Aib = CC(C)(N)C(=O)O

How the values were obtained:
Format in all cases: functional, cell-based
Neuropeptide S receptor [1] = molecular target: T1, Neuropeptide S receptor (Mus musculus, UniProt Q8BZP8); test: Agonist activity at mouse recombinant NPSR expressed in HEK293 cells assessed as calcium mobilization
T1 sequence (Q8BZP8 whole entry): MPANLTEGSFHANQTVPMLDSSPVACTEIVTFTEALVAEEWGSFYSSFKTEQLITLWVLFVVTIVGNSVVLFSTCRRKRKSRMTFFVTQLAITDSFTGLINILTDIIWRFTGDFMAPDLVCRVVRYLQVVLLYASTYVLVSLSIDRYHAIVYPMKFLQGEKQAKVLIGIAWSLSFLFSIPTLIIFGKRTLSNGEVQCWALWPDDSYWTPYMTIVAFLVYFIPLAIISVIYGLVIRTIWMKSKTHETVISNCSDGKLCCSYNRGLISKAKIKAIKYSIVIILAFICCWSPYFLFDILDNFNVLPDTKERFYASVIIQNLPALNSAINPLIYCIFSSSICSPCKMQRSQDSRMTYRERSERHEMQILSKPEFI
Method in brief: (§1)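 HEK293 cells stably expressing mouse NPSR, grown in DMEM/10% FBS/2 mM glutamine/hygromycin at 37 °C, 5% CO2. Seeded 50,000 cells/well on poly-D-lysine; next day loaded 30 min at 37 °C with 3 µM Fluo-4 AM, 2.5 mM probenecid, 0.01% pluronic acid. Read in HBSS/20 mM HEPES/probenecid/Brilliant Black at ≈22 °C on FlexStation; peak fluorescence change as % baseline; logistic fit; ≥4 experiments in duplicate.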

[2] = molecular target: T2, Neuropeptide S receptor (Mus musculus) (UniProt Q8BZP8); test: Agonist activity at mouse recombinant NPSR expressed in HEK293 cells assessed as calcium mobilization relative to baseline; method in brief: as §1
T2 sequence (whole entry): T1 sequence (Q8BZP8 whole entry)

Neuropeptide S receptor [3] = molecular target: T1, Neuropeptide S receptor; test: Antagonist activity at mouse NPSR expressed in HEK293 cells assessed as inhibition of 100 nM hNPS-induced calcium mobilization
Method in brief: (§2)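 Mouse NPSR stably expressed in HEK293 cells, grown with hygromycin, then plated at 50 000 cells/well. Next day, cells were loaded for 30 min at 37 °C with 3 µM Fluo-4 AM, 2.5 mM probenecid and 0.01% pluronic acid. The assay buffer was HBSS with 20 mM HEPES, probenecid and 500 µM Brilliant Black. Fluorescence was read at about 22 °C. pIC50 came from a logistic fit of peak fluorescence (% of baseline). At least four experiments, each in duplicate.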

Neuropeptide S receptor [4] = molecular target: T1, Neuropeptide S receptor; test: Antagonist activity at mouse NPSR expressed in HEK293 cells assessed as inhibition of 10 nM hNPS-induced calcium mobilization; method in brief: as §2

Structure (SMILES): CSCC[C@H](NC(=O)C(C)(C)NC(=O)[C@@H](NC(=O)CNC(=O)[C@@H](NC(=O)CNC(=O)[C@H](CC(N)=O)NC(=O)[C@H](CCCNC(=N)N)NC(=O)[C@H](Cc1ccccc1)NC(=O)[C@@H](N)CO)C(C)C)[C@@H](C)O)C(=O)N[C@@H](CCCCN)C(=O)N[C@@H](CCCCN)C(=O)N[C@H](C(=O)N[C@@H](CO)C(=O)N[C@@H](Cc1ccccc1)C(=O)N[C@@H](CCC(N)=O)C(=O)N[C@@H](CCCNC(=N)N)C(=O)N[C@@H](C)C(=O)N[C@@H](CCCCN)C(=O)N[C@@H](CO)C(=O)O)[C@@H](C)O (H-SFRNGVGT[Aib]MKKTSFQRAKS-OH)
- EC50 (Neuropeptide S receptor [1]): 10.2 nM
- Emax [2]: 190%

Structure (SMILES): CSCC[C@H](NC(=O)CNC(=O)[C@@H](NC(=O)CNC(=O)[C@@H](NC(=O)C(C)(C)NC(=O)[C@H](CC(N)=O)NC(=O)[C@H](CCCNC(=N)N)NC(=O)[C@H](Cc1ccccc1)NC(=O)[C@@H](N)CO)C(C)C)[C@@H](C)O)C(=O)N[C@@H](CCCCN)C(=O)N[C@@H](CCCCN)C(=O)N[C@H](C(=O)N[C@@H](CO)C(=O)N[C@@H](Cc1ccccc1)C(=O)N[C@@H](CCC(N)=O)C(=O)N[C@@H](CCCNC(=N)N)C(=O)N[C@@H](C)C(=O)N[C@@H](CCCCN)C(=O)N[C@@H](CO)C(=O)O)[C@@H](C)O (H-SFRN[Aib]VGTGMKKTSFQRAKS-OH)
- EC50 (Neuropeptide S receptor [1]): 191 nM
- Emax [2]: 65%
- IC50 (Neuropeptide S receptor [3]): 1620 nM
- IC50 (Neuropeptide S receptor [4]): 537 nM
